In data set [1] the target is T1, Signal transducer and activator of transcription 5B (Homo sapiens, UniProt P51692).
T1 sequence (P51692 whole entry): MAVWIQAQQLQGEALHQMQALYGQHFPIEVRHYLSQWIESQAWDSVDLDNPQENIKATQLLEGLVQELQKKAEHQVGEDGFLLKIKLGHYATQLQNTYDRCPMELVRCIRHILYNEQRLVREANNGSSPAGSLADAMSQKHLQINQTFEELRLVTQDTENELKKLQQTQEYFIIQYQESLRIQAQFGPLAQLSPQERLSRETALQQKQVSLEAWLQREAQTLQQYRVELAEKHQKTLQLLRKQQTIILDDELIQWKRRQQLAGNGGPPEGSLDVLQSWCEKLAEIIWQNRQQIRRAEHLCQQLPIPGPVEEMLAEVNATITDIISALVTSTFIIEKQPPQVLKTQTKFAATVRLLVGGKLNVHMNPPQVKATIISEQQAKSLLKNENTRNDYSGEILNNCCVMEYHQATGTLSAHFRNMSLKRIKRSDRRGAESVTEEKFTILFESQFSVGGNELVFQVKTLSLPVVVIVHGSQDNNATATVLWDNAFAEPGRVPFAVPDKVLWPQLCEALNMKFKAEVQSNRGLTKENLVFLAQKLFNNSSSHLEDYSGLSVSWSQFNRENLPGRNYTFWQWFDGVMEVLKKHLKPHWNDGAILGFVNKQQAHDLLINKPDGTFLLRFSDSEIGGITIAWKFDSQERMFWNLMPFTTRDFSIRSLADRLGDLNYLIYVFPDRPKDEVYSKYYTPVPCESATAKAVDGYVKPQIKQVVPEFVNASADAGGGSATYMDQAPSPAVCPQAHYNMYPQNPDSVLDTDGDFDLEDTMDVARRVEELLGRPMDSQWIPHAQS
As to the kind of experiment: Binding affinity to human recombinant STAT5B assessed as dissociation constant incubated for 15 mins by biolayer interferometry. A digest of the protocol: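 Biolayer interferometry with recombinant human STAT1, STAT2, STAT3, STAT4, STAT5A, STAT5B or STAT6 proteins containing their SH2 domain. Compound run in 2× serial dilutions from 200 nM. Kd taken from steady-state fitting of equilibrium responses against concentration using a 1:1 binding model.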
(Biolayer interferometry detects binding as a change in optical thickness at a sensor tip.)

For data set [2], the target named is Signal transducer and activator of transcription 3 (Homo sapiens, UniProt P40763). As to the kind of experiment: Induction of STAT3 degradation in human MOLM-16 cells assessed as decrease in STAT3 level at 1 uM incubated for 4 hrs by proteomic analysis. It is filed as cell-based. The following applies: MOLM16. Summed up: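 MOLM-16 cells treated with 1 or 10 μM for 4 h. Protein levels measured by quantitative proteomics across more than 7000 proteins.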
Sequence of Signal transducer and activator of transcription 3 (P40763 whole entry): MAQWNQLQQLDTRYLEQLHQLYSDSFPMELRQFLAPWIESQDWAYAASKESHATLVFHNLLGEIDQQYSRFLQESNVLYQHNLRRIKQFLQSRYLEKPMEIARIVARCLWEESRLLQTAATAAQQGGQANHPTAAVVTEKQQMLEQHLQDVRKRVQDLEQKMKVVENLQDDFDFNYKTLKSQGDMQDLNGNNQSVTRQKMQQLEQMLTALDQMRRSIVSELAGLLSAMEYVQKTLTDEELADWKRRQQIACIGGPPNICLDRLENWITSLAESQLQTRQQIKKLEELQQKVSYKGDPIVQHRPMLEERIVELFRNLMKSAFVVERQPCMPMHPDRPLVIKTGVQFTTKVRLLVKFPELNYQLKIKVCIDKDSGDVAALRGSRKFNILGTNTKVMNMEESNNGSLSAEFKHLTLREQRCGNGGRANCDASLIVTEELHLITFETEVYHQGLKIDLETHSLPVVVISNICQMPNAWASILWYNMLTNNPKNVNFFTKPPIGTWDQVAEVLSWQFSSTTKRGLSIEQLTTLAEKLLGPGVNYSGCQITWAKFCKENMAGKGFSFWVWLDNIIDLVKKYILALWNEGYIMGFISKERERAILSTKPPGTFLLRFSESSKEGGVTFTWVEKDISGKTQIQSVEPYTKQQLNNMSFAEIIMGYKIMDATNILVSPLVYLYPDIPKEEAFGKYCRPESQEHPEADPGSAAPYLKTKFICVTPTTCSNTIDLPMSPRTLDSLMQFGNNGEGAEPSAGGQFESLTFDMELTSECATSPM

The test system of the next data set is Mus musculus. Description: In vivo induction of STAT1 degradation in SCID mouse xenografted with human MOLM16 cells assessed as reduction in STAT1 in tumor tissue at 50 mg/kg, iv measured after 24 hrs by immunoblotting analysis. It is filed as functional, organism-based. Summed up:
(§1)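 SCID mice bearing MOLM-16 tumors given a single iv dose of 50 mg/kg or dosing vehicle. Tumor lysates immunoblotted for STAT3, STAT1 and STAT6 at time points from 1 h to at least 24 h.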
(In general: Xenograft models place foreign cells or tissue in a host animal.)

Data set [3] in a line: Stability of the compound in PEG400/phosphate buffer saline measured upto 100 hrs by LC/MS/MS analysis. It is filed as physicochemical. A digest of the protocol:
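Compound incubated at room temperature in dosing vehicle (10% PEG400/90% phosphate buffered saline); percentages of parent and conversion products determined at time points up to 96 h.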

In data set [4] the target is Protein cereblon/Signal transducer and activator of transcription 3 (Homo sapiens, UniProt P40763+Q96SW2). Description: Protac activity at CRBN/STAT3 in human MOLM-16 cells assessed as degradation of STAT3 incubated for 4 hrs by western blot analysis. Type of data set: cell-based. Particulars: molm16. A digest of the protocol: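 Cells treated 4 h with compounds across 25 nM to 100 μM; STAT proteins detected by Western blot with GAPDH as loading control; STAT3 DC50 estimated by densitometry of STAT3 relative to GAPDH. Applies to MOLM-16 for all STATs, and to SU-DHL-1 and SUP-M2 for STAT3.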
Sequence of Protein cereblon/Signal transducer and activator of transcription 3 (P40763 whole entry): as above
Sequence of Protein cereblon/Signal transducer and activator of transcription 3 (Q96SW2 whole entry): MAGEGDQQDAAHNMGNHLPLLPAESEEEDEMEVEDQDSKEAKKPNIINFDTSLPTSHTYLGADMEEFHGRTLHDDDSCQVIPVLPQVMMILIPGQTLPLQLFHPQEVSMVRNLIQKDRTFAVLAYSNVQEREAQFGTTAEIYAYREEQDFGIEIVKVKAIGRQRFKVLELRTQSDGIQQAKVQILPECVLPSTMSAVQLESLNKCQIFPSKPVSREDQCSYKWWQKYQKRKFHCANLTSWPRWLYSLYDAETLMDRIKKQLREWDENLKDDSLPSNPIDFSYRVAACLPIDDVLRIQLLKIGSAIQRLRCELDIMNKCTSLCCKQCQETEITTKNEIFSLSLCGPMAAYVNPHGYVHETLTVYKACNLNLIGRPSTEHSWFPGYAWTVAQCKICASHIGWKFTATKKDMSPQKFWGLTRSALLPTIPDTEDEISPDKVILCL
Background: A western blot detects proteins with antibodies after separation by electrophoresis.

Data set [5] addresses T2, Protein cereblon/Signal transducer and activator of transcription 1-alpha/beta (Homo sapiens) (UniProt P42224+Q96SW2). As to the kind of experiment: Protac activity at CRBN/STAT1 in human SU-DHL-1 cells […] at 0.25 to 100 uM incubated for 4 hrs by Western blot analysis. Particulars: dose lower 0.25 µM. It is filed as cell-based.
The target of data set [6] is T2, Protein cereblon/Signal transducer and activator of transcription 1-alpha/beta (Homo sapiens). Description: In vivo protac activity at CRBN/STAT1 degradation in SCID mouse xenografted with human MOLM16 cells assessed as reduction in STAT1 in tumor tissue at 50 mg/kg, iv measured after 24 hrs by immunoblotting analysis. Type of data set: functional, organism-based. Summed up: as §1

Data set [7] in a line: Drug uptake in SCID mouse xenografted with human MOLM16 cells assessed as (2-(((5S,8S,10aR)-8-(((S)-5-amino-1-(benzhydrylamino)-1,5-dioxopentan-2-yl)carbamoyl)-3-(8-(2-(2,6-dioxopiperidin-3-yl)-1-oxoisoindolin-4-yl)oct-7-yno yl)-6-oxodecahydropyrrolo[1,2-a][1,5]diazocin-5-yl)carbamoyl)-1H-indole-5-carbonyl)phosphonic acid level in tumor tissue at 50 mg/kg, iv measured after 1 hrs by LC-MS/MS. Type of data set: ADME, organism-based. The following applies: in vivo. Summed up:
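SCID mice bearing MOLM-16 xenografts given a single iv dose of 50 mg/kg. Concentrations of parent and hydrolysis product measured in plasma (ng/mL) and tumor tissue (ng/g) at 1, 6 and 24 h.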

Data set [8] is described as follows: Stability of compound in buffer pH 8 assessed as conversion to (2-(((5S,8S,10aR)-8-(((S)-5-amino-1-(benzhydrylamino)-1,5-dioxopentan-2-yl)carbamoyl)-3-(8-(2-(2,6-dioxopiperidin-3-yl)-1-oxoisoindolin-4-yl)oct-7-ynoyl)-6-oxodecahydropyrrolo[1,2-a][1,5]diazocin-5-yl)carbamoyl)-1H-indole-5-carbonyl)phosphonic acid by measuring half life at 37 degC by LC/MS/MS analysis. Type of data set: physicochemical. A digest of the protocol: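 SD-36 incubated in pH 8 buffer at 37 °C; percentages of parent and hydrolysis products followed over time; half-life of conversion derived from the time course.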

Active and inactive are the calls of the source. The rule behind the calls is not given here.

Usually Kd stands for the constant that tells how readily two partners part at equilibrium. By DC50 is commonly meant the midpoint of the concentration-degradation curve.

For the compound `NC(=O)CC[C@H](NC(=O)[C@@H]1CC[C@@H]2CCN(C(=O)CCCCCC#Cc3cccc4c3CN(C3CCC(=O)NC3=O)C4=O)C[C@H](NC(=O)c3cc4cc(C(=O)P(=O)(O)O)ccc4[nH]3)C(=O)N21)C(=O)NC(c1ccccc1)c1ccccc1` (some centres undefined), the Kd in data set [1] was above 10 nM. For the same compound, in [2], the result was Active. Also, in the data set with Mus musculus, the outcome was inactive. Besides, the Stabilty entry in data set [3] is given as “Stable”.
As to `NC(=O)CC[C@H](NC(=O)[C@@H]1CC[C@@H]2CCN(C(=O)CCCCCC#Cc3cccc4c3CN(C3CCC(=O)NC3=O)C4=O)C[C@H](NC(=O)c3cc4cc(C(F)(F)P(=O)(O)O)ccc4[nH]3)C(=O)N21)C(=O)NC(c1ccccc1)c1ccccc1` (some centres undefined), in data set [4], the DC50 turned out to be 380 nM. Further, the outcome in data set [5] and in data set [6] was inactive. The Drug uptake in data set [7] is 6350 ng/g. For the same compound, the t1/2 in data set [8] is 4 h.

The values are drawn from ChEMBL document CHEMBL4706770, “SD-91 as A Potent and Selective STAT3 Degrader Capable of Achieving Complete and Long-Lasting Tumor Regression” (ACS Med Chem Lett, 2021).
